# An excerpt weighted towards active compounds, which were near 3.9% of everything screened.
# TAAR1 antagonist: human TAAR1 antagonists, primary screen, Fluo-8 calcium fluorescence, CHO RD-HGA16 cells; antagonist; AID 624466, 2012; inhibition, % at 3 µM; 1.5% of 360,000 active;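 active means inhibition above a per-plate cutoff, the mean inhibition of test compounds on that plate plus 3 SD, cut at about 49% in these data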;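 further: 0% = DMSO plus EC80 beta-PEA response and 100% = DMSO alone without agonist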
#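 Assay system: CHO-derived RD-HGA16 cells stably expressing human TAAR1 plus Gα16. Timing: 140 s kinetic read after compound, 140 s after agonist. Technique: kinetic Fluo-8 calcium fluorescence measurement. Measure: % inhibition of agonist calcium response.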
# ANO1 activ: TMEM16A chloride channel activators or potentiators, primary screen, cell-based, HTS; Anoctamin-1 (Mus musculus), Q8BHY3; HEK293 TMEM16A/YFP-H148Q/I152L, iodide quench fluorescence; hits give low values; B-score at 10 µM; 0.3% of 340,000 active;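 active means fluorescence-ratio B-score plate-corrected deviation score at least 3 library SD below zero, with starting fluorescence score within 5 deviations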;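 further: channel opened by trigger with iodide after compound preincubation; score built on the fluorescence ratio of max minus min over baseline; more negative score means more quench and so TMEM16A activation or potentiation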
# CRFR2-BP ag: agonists of CRF-BP/CRF-R2 complex, primary screen, cell-based, HEK293, calcium dye fluorescence, uHTS; activation, % at 13.2 µM; CRF-binding protein / CRF receptor 2 complex (human); calcium dye fluorescence (FLIPR); percent of saturating CRF peptide response; 0.46% of 350,000 active;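 active means activation of at least 50%, plus an integration ratio under a set limit after plate pattern correction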;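 further: plate controls were neutral control wells without compound for no effect and CRF at EC100 for full effect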
# ANO1 block: TMEM16A chloride channel inhibitors, primary screen, cell-based, HTS | Anoctamin-1 (Mus musculus), Q8BHY3 | HEK293 TMEM16A/YFP iodide influx fluorescence, ionomycin | normalized B-score (activity score, 25-100; higher = stronger inhibition) at 10 µM | 1.2% of 310,000 active | AID 588511, 2011;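 active means ratio plate-corrected score three or more library SD toward inhibition, starting fluorescence score within five deviations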;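 further: score derived from kinetic fluorescence span divided by baseline fluorescence per well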
# CRFR2-BP antag: antagonists of CRF-BP/CRF-R2 complex, primary screen, cell-based, HEK293, calcium dye fluorescence, uHTS | CRF-induced calcium fluorescence | inhibition, % at 11.8 µM | 0.59% of 350,000 active | AID 588475, 2011;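 active means inhibition of the ligand-induced calcium signal above about 50% at the single tested concentration, limit read from the data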
# TAAR1 agonist: human TAAR1 agonists, primary screen, Fluo-8 calcium fluorescence, CHO RD-HGA16 cells. vehicle wells 0%, saturating PEA agonist 100%. Trace amine-associated receptor 1 (Homo sapiens), Q96RJ0. activation, % at 3 µM. 0.99% of 360,000 active;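 active means activation above the mean activation of all test compounds in the run plus 3 SD, cut at about 38% in these data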
#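 System: CHO RD-HGA16 cells carrying human TAAR1 plus Gα16; Incubation: 17-24 h seeding, 75 min 37 °C dye, 30 min RT; Measured by: Fluo-8 fluorescence, 5 s baseline then 140 s kinetic read; Control set: DMSO and PEA EC100; Replication: single well for each compound.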
# TMEM16A reconf: TMEM16A chloride channel inhibitors, confirmation, cell-based, re-confirmation. shares compounds with ANO1 block. HEK293 TMEM16A/YFP-H148Q, iodide quench fluorescence; ionomycin added to raise cell calcium. inhibition, % at 10 µM. 39% of 2,300 active. AID 652189, 2013;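 active means mean duplicate percent inhibition, scaled so buffer wells are 0 and the reference blocker 100, over three buffer SD above buffer mean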
# TMEM16A Ca cntr: calcium mobilization in TMEM16A/YFP HEK293 cells, confirmation, counter-screen for TMEM16A inhibitor project; shares compounds with ANO1 block; Fluo4 calcium mobilization; calcium response (% of ionomycin), % at 10 µM; 2% of 2,300 active;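 active means duplicate-averaged calcium signal over 20% of the ionomycin maximum, relative to buffer baseline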;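 further: each well's signal is peak minus trough fluorescence divided by its pre-addition baseline; 0% = buffer wells and 100% = ionomycin wells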
# YFP-HEK293 quench: iodide YFP quench changes in parental YFP-HEK293, counter-screen for TMEM16A inhibitor project, cell-based; AID 652233, 2013; 2,300 tested, under 10 active; ionomycin; YFP ratio F(max-min)/F0 at 10 µM; shares compounds with ANO1 block;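 active means yellow fluorescent protein signal ratio exceeding the buffer control mean by over 5 SD of those controls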;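 further: ratio is mean of duplicate wells from kinetic YFP trace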
# ClC-1 inh: ClC-1 chloride channel inhibition, selectivity assay for TMEM16A inhibitor project, cell-based, voltage-dependent ClC-1. ratio percent, % at 10 µM. 2,300 tested, under 10 active. CHO ClC-1-YFP, iodide influx fluorescence quench; iodide control reads 0, buffer control 100. shares compounds with ANO1 block;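 active means duplicate-mean ratio percent above the mean of iodide-only control wells, which defines zero, plus 5 of their SD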;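 further: higher percent means stronger block of ClC-1 iodide influx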
# Target sequence (P35524 whole entry, looked up): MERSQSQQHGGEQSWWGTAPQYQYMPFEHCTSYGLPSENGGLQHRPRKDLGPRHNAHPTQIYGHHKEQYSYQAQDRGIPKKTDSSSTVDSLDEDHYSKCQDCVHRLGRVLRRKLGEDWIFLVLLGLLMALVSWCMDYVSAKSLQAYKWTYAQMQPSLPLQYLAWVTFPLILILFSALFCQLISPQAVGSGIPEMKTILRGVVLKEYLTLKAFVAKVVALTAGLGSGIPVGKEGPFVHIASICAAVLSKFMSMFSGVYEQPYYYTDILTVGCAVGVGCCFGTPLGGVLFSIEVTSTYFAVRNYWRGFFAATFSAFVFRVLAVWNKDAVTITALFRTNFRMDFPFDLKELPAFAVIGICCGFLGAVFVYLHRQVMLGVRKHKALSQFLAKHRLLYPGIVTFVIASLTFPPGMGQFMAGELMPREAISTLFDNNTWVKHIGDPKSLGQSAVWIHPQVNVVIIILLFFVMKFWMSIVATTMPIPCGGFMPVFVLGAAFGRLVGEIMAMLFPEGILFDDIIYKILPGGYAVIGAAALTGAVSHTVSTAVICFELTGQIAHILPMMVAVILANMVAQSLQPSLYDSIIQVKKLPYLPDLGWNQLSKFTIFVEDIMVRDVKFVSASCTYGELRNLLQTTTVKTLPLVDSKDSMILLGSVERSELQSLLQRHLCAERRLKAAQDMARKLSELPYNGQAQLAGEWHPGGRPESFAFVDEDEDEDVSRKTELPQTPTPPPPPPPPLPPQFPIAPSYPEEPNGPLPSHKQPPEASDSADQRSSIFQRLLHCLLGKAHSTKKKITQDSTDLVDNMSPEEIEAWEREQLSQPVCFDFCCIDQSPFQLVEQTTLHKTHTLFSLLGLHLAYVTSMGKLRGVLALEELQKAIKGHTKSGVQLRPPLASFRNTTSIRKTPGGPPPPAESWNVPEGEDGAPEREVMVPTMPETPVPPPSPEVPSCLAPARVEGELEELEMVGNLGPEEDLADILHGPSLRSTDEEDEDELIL
# Numbers without * were called inactive; i = inactive; nt = no result shown.
SMILES,TAAR1 antagonist,ANO1 activ,CRFR2-BP ag,ANO1 block,CRFR2-BP antag,TAAR1 agonist,TMEM16A reconf,TMEM16A Ca cntr,YFP-HEK293 quench,ClC-1 inh
O=C(NCC1CCCO1)c1ccc2c(c1)N(Cc1ccccc1)CCS2 (stereo not given),-2,i,-1,i,-11,1,nt,nt,nt,nt
COC(=O)[C@H](Cc1ccccc1)NS(=O)(=O)c1ccc(F)cc1Br,-20,nt,-5,nt,-7,2,nt,nt,nt,nt
Cc1ccc(-n2c(C)cc(C(=O)COC(=O)c3c(C)noc3C)c2C)cc1,26,i,1,100*,26,2,i,i,-0.97,-16
Cc1ccc(NC(=O)c2oc3ccc(S(=O)(=O)N4CCOCC4)cc3c2C)c(C)c1,37,i,8,i,8,10,nt,nt,nt,nt
CC(C)CCCC(C)NC(=O)c1cc(S(=O)(=O)N2CCCCC2)ccc1N1CCOCC1 (stereo not given),-11,i,1,nt,2,-2,nt,nt,nt,nt
COc1ccc(S(=O)(=O)N2C[C@H]3CON(C)[C@H]3C[C@H]2c2ccc(-c3cc4ccccc4o3)cc2)cc1,7,nt,3,nt,17,4,nt,nt,nt,nt
CC(C)(C)OC(=O)NCCCC[C@H](NC(=O)c1nc[nH]c1C(=O)N1CCN(c2ccccc2)CC1)C(=O)OC(C)(C)C,33,i,12,i,23,15,nt,nt,nt,nt
CCOC(=O)c1c(-c2ccc(-c3ccccc3)cc2)csc1NC(=O)C1C2CCC(O2)C1C(=O)O (stereo not given),25,i,1,100*,10,12,70%*,i,-1.1,-91
O=C(O)CCNS(=O)(=O)c1ccc2ccccc2c1,-2,i,7,100*,13,3,i,i,-0.94,-4
CC(C)(C)C(C(=O)NC1CCCC1)N1CCN(c2ncccc2C#N)CC1 (stereo not given),1,nt,nt,nt,nt,2,nt,nt,nt,nt
O=C(c1ccccc1)c1ccc(OCC(O)CN2CCN(Cc3ccccc3)CC2)cc1 (stereo not given),-9,i,2,100*,-2,10,i,i,-1.1,-10
COc1ccc(NS(=O)(=O)c2cccc(C(=O)N/N=C/c3ccc4c(c3)OCCO4)c2)cc1,-2,i,-1,i,9,5,nt,nt,nt,nt
CCOc1cc(/C=C2\SC(=S)N(NS(=O)(=O)c3ccccc3)C2=O)ccc1O,20,i,7,i,12,8,nt,nt,nt,nt
Cc1ccc(CNn2cnnc2SCc2ccc(F)cc2)cc1,11,i,-2,100*,-12,8,i,i,-1.3,4
CN1CCN(CCCNC(=O)Nc2ccc([N+](=O)[O-])cc2)CC1,0,i,0,i,3,0,nt,nt,nt,nt
CCc1nc2sc3ccccc3c(=O)c2c(=O)n1CCOC,16,i,1,25*,32,6,i,i,-1.1,-12
CCOC(=O)N1CCC(Nc2nc3ccccc3nc2NS(=O)(=O)c2ccc(Cl)cc2)CC1,-8,i,15,i,17,0,32%*,i,-0.82,-144
Cc1cccc(NC(=S)NCCSc2ccc(Cl)cc2)c1,12,i,4,100*,4,3,72%*,i,-1,-32
